Reference: ChEMBL document CHEMBL1914320, “C4-alkylthiols with activity against Moraxella catarrhalis and Mycobacterium tuberculosis” (Bioorg Med Chem, 2011)
The source made the active and inactive calls. The calls are words filed in the database; no cut-off is given here.

Assays:
[1] = tested on: Escherichia coli; assay: Antibacterial activity against non-beta-lactamase producing Escherichia coli ATCC 25922 at 10 ug/disc after overnight incubation by disc diffusion assay; format: functional, organism-based
In short: (§1)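 Isolates were held at −80 °C. Five colonies were suspended in Mueller-Hinton broth to a 0.5 McFarland density and swabbed onto MH agar. Discs carried 10 μg compound, applied in methanol and dried at room temperature. Plates were incubated overnight at 37 °C, and the zone of inhibition was measured in mm from the disc edge. Controls were methanol-only and penicillin discs. Run blinded, in triplicate.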

[2] = tested on: Pseudomonas aeruginosa; assay: Antibacterial activity against non-beta-lactamase producing Pseudomonas aeruginosa ATCC 27853 at 10 ug/disc after overnight incubation by disc diffusion assay; format: functional, organism-based; in short: as §1
[3] = tested on: Staphylococcus aureus; assay: Antibacterial activity against non-beta-lactamase producing Staphylococcus aureus ATCC 25923 at 10 ug/disc after overnight incubation by disc diffusion assay; format: functional, organism-based; in short: as §1
[4] = tested on: Enterococcus faecalis; assay: Antibacterial activity against non-beta-lactamase producing Enterococcus faecalis ATCC 29212 at 10 ug/disc after overnight incubation by disc diffusion assay; format: functional, organism-based; in short: as §1
[5] = tested on: Escherichia coli; assay: Antibacterial activity against non-beta-lactamase producing Escherichia coli ATCC 25922 after 48 hrs by microdilution broth method; format: functional, organism-based
In short: (§2)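 Broth microdilution followed CLSI guidelines. Compound was dissolved in 95% ethanol, diluted at least 10-fold into Mueller-Hinton broth, then serially two-fold diluted from 500 to 15.6 μg/mL. Actively growing culture was added at 5 × 10^5 cells/mL. Plates ran 48 h at 37 °C, scored for visible growth at 24 and 48 h. MIC was the lowest concentration without growth. For MBC, 10 μL from each clear well was plated on MH agar. Controls were ethanol and penicillin. Triplicate.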

[6] = tested on: Pseudomonas aeruginosa; assay: Antibacterial activity against non-beta-lactamase producing Pseudomonas aeruginosa ATCC 27853 after 48 hrs by microdilution broth method; format: functional, organism-based; in short: as §2
[7] = tested on: Staphylococcus aureus; assay: Antibacterial activity against non-beta-lactamase producing Staphylococcus aureus ATCC 25923 after 48 hrs by microdilution broth method; format: functional, organism-based; in short: as §2
[8] = tested on: Enterococcus faecalis; assay: Antibacterial activity against non-beta-lactamase producing Enterococcus faecalis ATCC 29212 after 48 hrs by microdilution broth method; format: functional, organism-based; in short: as §2
[9] = Chemical stability of the compound assessed as compound degradation after 48 hrs by NMR analysis; format: physicochemical; settings: for degraded at 48 h: read-out: Drug metabolism
[10] = tested on: Moraxella catarrhalis; assay: Antibacterial activity against beta-lactamase producing Moraxella catarrhalis isolate 1 at 10 ug/disc after overnight incubation by disc diffusion assay; format: functional; in short: as §1
[11] = tested on: Moraxella catarrhalis; assay: Antibacterial activity against beta-lactamase producing Moraxella catarrhalis isolate 2 at 10 ug/disc after overnight incubation by disc diffusion assay; format: functional; settings: read-out: IZ; in short: as §1
[12] = tested on: Moraxella catarrhalis; assay: Antibacterial activity against beta-lactamase producing Moraxella catarrhalis isolate 3 at 10 ug/disc after overnight incubation by disc diffusion assay; format: functional; in short: as §1
[13] = tested on: Moraxella catarrhalis; assay: Antibacterial activity against beta-lactamase producing Moraxella catarrhalis isolate 4 at 10 ug/disc after overnight incubation by disc diffusion assay; format: functional; in short: as §1
[14] = tested on: Moraxella catarrhalis; assay: Antibacterial activity against beta-lactamase producing Moraxella catarrhalis isolate 5 at 10 ug/disc after overnight incubation by disc diffusion assay; format: functional; settings: read-out: IZ; in short: as §1

Structure (SMILES)	Activity [1]	Activity [2]	Activity [3]	Activity [4]	Activity [5]	Activity [6]	Activity [7]	Activity [8]	degraded at 48 h [9]	inhibition zone (IZ) [10]	zone of inhibition at 10 µg/disc [11]	inhibition zone (IZ) [12]	inhibition zone (IZ) [13]	zone of inhibition at 10 µg/disc [14]	Percent compound degraded ([9]; 48 h)
CCOC(=O)C/N=C\C(CC)(CC)SSC(C=O)(CC)CC	inactive	inactive	inactive	inactive	inactive	inactive	inactive	inactive	10%						
CCC(C=O)(CC)SSC(/C=N\CC(=O)OC)(CC)CC	inactive	inactive	inactive	inactive	inactive	inactive	inactive	inactive	10%						
CCOC(=O)C/N=C\C(CC)(CC)SSC(/C=N/CC(=O)OCC)(CC)CC	inactive	inactive	inactive	inactive	inactive	inactive	inactive	inactive	10%						
CCOC(=O)C/N=C\C(S)(CC)CC	inactive	inactive	inactive	inactive	inactive	inactive	inactive	inactive		inactive	2 mm	inactive	inactive	11 mm	10%
